Results reported in ChEMBL document CHEMBL4477210, “Gramine Derivatives Targeting Ca(2+) Channels and Ser/Thr Phosphatases: A New Dual Strategy for the Treatment of Neurodegenerative Diseases” (J Med Chem, 2016).
Activity calls are given as the source filed them. The rule behind the calls is not given here.

Tests used:
SH-SY5Y [1] = assay: Cytotoxicity against human SH-SY5Y cells assessed as reduction of cell viability at <10 uM incubated for 48 hrs by MTT assay; assay type: cell-based
In short: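 SH-SY5Y cells exposed to compounds for 48 h; viability read by MTT reduction (final 0.3 mg/mL, 2 h at 37 °C in the dark), formazan dissolved in DMSO, absorbance at 540 nm, expressed as % of untreated cells.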

[2] = tested on: Voltage-gated calcium channel; assay: Inhibition of VGCC in human SHSY-5Y cells assessed as reduction of K+-evoked cytosolic ca2+ at 1 uM incubated for 10 mins prior to KCl addition by Fluo-4-AM probe-based fluorescence analysis; assay type: cell-based
In short: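 SH-SY5Y cells at confluence (48 h after seeding) loaded with 10 μM Fluo-4/AM plus 0.2% pluronic in Krebs–HEPES (pH 7.4) for 45 min at 37 °C, then washed. Compound at 1 μM for 10 min, then KCl 70 mM. Ex 485/em 520 nm; signal normalized to Fmax (Triton X-100) minus Fmin (MnCl2). At least six experiments versus K+ response without compound.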

SH-SY5Y [3] = assay: Neuroprotective activity in human SH-SY5Y cells assessed as reversal of okadaic acid-induced cytotoxicity at 0.1 uM preincubated for 24 hrs followed by […] by MTT assay; assay type: functional
Homo sapiens [4] = organism: Homo sapiens; assay: Suppression of okadaic acid-induced inhibition of PP1/PP2A in human SHSY-5Y cells at 0.1 uM using pNPP as substrate assessed as remaining total phosphatase activity incubated for 30 mins by colorimetric assay (reference value: 68 +/- 2%); assay type: cell-based
In short: (§1)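 SH-SY5Y cells treated with compound at 0.1 μM plus okadaic acid 15 nM (24 h preincubation, then coincubation). Medium removed; assay buffer with pNPP (10 mM) added, 30 min at 37 °C in the dark, absorbance at 405 nm. For Ser/Thr activity, 1 mM orthovanadate added to the buffer. Expressed as % of untreated cells; at least four experiments.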

Homo sapiens [5] = organism: Homo sapiens; assay: Suppression of okadaic acid-induced inhibition of PP1/PP2A in human SHSY-5Y cells at 0.1 uM using pNPP as substrate assessed as remaining Ser/Thr phosphatase activity incubated for 30 mins in presence of tyrosine phosphatase inhibitor sodium orthovanadate by colorimetric assay (reference value: 61 +/- 3%); assay type: cell-based; in short: as §1
[6] = (§2) Neuroprotective activity in Sprague-Dawley rat hippocampal cells assessed as reversal of glutamate-induced cytotoxicity at 10 uM incubated for 4 hrs by MTT assay; assay type: functional, Hippocampal neurone
In short: (§3)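 Hippocampal slices from 2-month-old Sprague–Dawley rats stabilized 45 min at 34 °C, then coincubated 4 h with compound and glutamate 1 mM. Viability by MTT (0.3 mg/mL, 30 min), absorbance at 540 nm. Reported as % protection relative to glutamate-only slices; at least four tissue batches in quadruplicate.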

Bos taurus [7] = organism: Bos taurus; assay: Inhibition of VGCC in bovine chromaffin cells assessed as potentiation of compound-induced of reduction in depolarization-evoked Ca2+ current at 1 uM at -80 mV holding potential using 50 millisec depolarization pulses every 20 secs in presence of L-type VGCC blocker nifedipine by patch clamp method; assay type: cell-based
Bos taurus [8] = organism: Bos taurus; assay: Inhibition of VGCC in bovine chromaffin cells assessed as reduction in depolarization-evoked Ca2+ current at 1 uM at -80 mV holding potential using 50 millisec depolarization pulses every 20 secs by patch clamp method; assay type: cell-based
Bos taurus [9] = organism: Bos taurus; assay: Inhibition of VGCC in bovine chromaffin cells assessed as reduction in depolarization-evoked Ca2+ current at 1 uM at -80 mV holding potential using 50 millisec depolarization pulses every 20 secs in presence of […] N and P/Q type VGCC blocker omega-conotoxin MV2C by patch clamp method; assay type: cell-based
Cortical neurone = assay: Cytotoxicity against rat cortical motor neurons assessed as reduction of cell viability at 1 uM incubated for 48 hrs by MTT assay; assay type: cell-based
In short: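 Rat cortical motor neurons in neurobasal medium with 2% B-27 on poly-D-lysine, grown 8−10 days to a dense network, then exposed to compound for 48 h. Viability read by MTT (0.3 mg/mL final, 30 min, 37 °C, dark), formazan dissolved in DMSO, absorbance 540 nm, expressed as % of untreated cells.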

Hippocampal neurone = assay: as §2; assay type: functional; in short: as §3

Structure (SMILES)	Activity (SH-SY5Y [1])	inhibition (INH) [2] [%]	Activity (SH-SY5Y [3]) [%]	Activity (Homo sapiens [4]) [%]	Activity (Homo sapiens [5]) [%]	Activity [6] [%]	inhibition (Bos taurus [7])	inhibition (Bos taurus [8])	inhibition (Bos taurus [9])	Activity (Cortical neurone)	Activity (Hippocampal neurone)
C#CCn1cc(CN(C)C)c2cc(C)ccc21	Non-Toxic	14	12	80	74						
C#CCn1cc(CN2CCCCC2)c2cc(Br)ccc21	Non-Toxic	42	47	77	72						
CN(C)Cc1c[nH]c2ccc(Br)cc12 [BROMOGRAMINE]	Non-Toxic	3	47	80	76	40					
Cc1ccc2c(c1)c(CN1CCCCC1)cn2Cc1ccccc1	Non-Toxic	22	56	77	78		Active	40%	Active		
CCCCn1cc(CN2CCCCC2)c2cc(Br)ccc21	Non-Toxic	63	71	78	79			Active			
CC12CC3CC(C)(C1)CC(N)(C3)C2				77	78						
CN(C)Cc1c[nH]c2ccccc12 [GRAMINE]		25	45	80	76			Active			
Brc1ccc2[nH]cc(CN3CCCCC3)c2c1	Non-Toxic	7	60	74	67						
C#CCn1cc(CN(C)C)c2cc(Br)ccc21	Non-Toxic	10	12	70	64						
CCOC(=O)CCCn1cc(CN2CCCCC2)c2cc(Br)ccc21	Non-Toxic	16	43	73	71						
Cc1ccc2[nH]cc(CN(C)C)c2c1	Non-Toxic	10	59	79	77						
COc1ccc2[nH]cc(CCNC(C)=O)c2c1 [MELATONIN]			43								
Cc1ccc2c(c1)c(CN(C)C)cn2Cc1ccccc1	Non-Toxic	18	44	73	66						
Cc1ccc2[nH]cc(CN3CCCCC3)c2c1	Non-Toxic	16	38	71	69						
C#CCn1cc(CN2CCCCC2)c2cc(C)ccc21	Non-Toxic	25	42	71	66						
Cc1ccc2c(c1)c(CN(C)C)cn2CCCCN1CCCCC1	Non-Toxic	16	37	74	68						
c1ccc2c(CN3CCCCC3)c[nH]c2c1	Non-Toxic	30	47	76	79					Toxic	
CCCCn1cc(CN2CCCCC2)c2cc(C)ccc21	Non-Toxic	21	46	69	66			Active			
Brc1ccc2c(c1)c(CN1CCCCC1)cn2Cc1ccccc1	Non-Toxic	45	54	79	70			Active			
Cc1ccc2c(c1)c(CN1CCCCC1)cn2CCCCN1CCCCC1	Non-Toxic	4	26	72	70						
Cc1ccc2c(c1)c(CN1CCCCC1)cn2CCCCCl	Non-Toxic	35	56	71	62						Active
CN(C)Cc1cn(Cc2ccccc2)c2ccc(Br)cc12	Non-Toxic	38	56	81	78						
CN(C)Cc1cn(CCCCN2CCCCC2)c2ccc(Br)cc12	Non-Toxic	14	31	73	68						
CCOC(=O)CCCn1cc(CN(C)C)c2cc(Br)ccc21	Non-Toxic	13	58	76	66						Active
CCCCn1cc(CN(C)C)c2cc(Br)ccc21	Non-Toxic	14	66	81	76	40					
ClCCCCn1cc(CN2CCCCC2)c2cc(Br)ccc21	Non-Toxic	57	48	68	62						
